Data as given in the M2OR odorant receptor database.
Positions count from the first letter of the chain named.

Legend:
Conditions in all cases: stereoisomer not certain
O5AP2 A105T = test system: T1, O5AP2 A105T
T1 sequence (whole entry): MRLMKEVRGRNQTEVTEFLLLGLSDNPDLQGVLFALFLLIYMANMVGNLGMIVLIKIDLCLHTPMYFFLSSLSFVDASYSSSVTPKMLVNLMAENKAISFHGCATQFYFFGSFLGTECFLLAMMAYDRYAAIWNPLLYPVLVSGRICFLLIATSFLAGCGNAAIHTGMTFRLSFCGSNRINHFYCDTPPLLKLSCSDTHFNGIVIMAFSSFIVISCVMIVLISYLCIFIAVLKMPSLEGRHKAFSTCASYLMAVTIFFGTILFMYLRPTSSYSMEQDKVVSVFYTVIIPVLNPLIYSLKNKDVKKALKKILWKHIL
Summary of the method: (§1)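 Values were gathered from published papers (main text and supplementary material), with extra details requested from the original authors when needed, and checked for typos and inconsistencies. Each receptor–molecule pair is called responsive (active) if the original authors judged the measured signal statistically different from baseline, and non-responsive (inactive) otherwise. Assay methods varied by source, often transient mammalian cell-line luciferase assays. Recorded details include cell line, G-protein, co-transfected protein and tags.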

O5AU1 = test system: T2, O5AU1
T2 sequence (whole entry): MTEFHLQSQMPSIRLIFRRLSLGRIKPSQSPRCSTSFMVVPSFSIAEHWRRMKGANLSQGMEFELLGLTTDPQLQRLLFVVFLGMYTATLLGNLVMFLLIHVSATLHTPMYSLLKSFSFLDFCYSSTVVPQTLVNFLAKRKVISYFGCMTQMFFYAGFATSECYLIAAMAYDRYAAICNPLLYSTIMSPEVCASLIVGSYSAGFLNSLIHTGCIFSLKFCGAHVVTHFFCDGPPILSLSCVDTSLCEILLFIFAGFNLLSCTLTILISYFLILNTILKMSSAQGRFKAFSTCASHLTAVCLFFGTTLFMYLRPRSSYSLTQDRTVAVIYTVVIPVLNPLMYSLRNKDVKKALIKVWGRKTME
Summary of the method: as §1

O5H14 = test system: T3, O5H14
T3 sequence (whole entry): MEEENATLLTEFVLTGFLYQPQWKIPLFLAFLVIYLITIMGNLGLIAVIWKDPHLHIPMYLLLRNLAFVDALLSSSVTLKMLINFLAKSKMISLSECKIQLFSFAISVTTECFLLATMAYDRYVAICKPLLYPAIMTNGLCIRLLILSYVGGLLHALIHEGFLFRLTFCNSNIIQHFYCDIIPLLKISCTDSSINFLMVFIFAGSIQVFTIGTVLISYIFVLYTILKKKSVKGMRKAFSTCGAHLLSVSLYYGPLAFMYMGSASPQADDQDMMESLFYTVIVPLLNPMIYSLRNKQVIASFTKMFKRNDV
Summary of the method: as §1

O5H15 V108I S148T T167S = test system: T4, O5H15 V108I S148T T167S
T4 sequence (whole entry): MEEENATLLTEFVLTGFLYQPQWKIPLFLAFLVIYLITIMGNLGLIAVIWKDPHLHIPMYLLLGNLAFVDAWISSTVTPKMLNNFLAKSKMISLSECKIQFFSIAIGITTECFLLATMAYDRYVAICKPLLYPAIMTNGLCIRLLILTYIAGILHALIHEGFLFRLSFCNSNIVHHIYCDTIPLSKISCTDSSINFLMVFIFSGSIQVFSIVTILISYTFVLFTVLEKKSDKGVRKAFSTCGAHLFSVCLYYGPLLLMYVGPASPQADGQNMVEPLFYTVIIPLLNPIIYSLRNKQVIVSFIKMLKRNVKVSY
Summary of the method: as §1

O6C65 T222A = test system: T5, O6C65 T222A
T5 sequence (whole entry): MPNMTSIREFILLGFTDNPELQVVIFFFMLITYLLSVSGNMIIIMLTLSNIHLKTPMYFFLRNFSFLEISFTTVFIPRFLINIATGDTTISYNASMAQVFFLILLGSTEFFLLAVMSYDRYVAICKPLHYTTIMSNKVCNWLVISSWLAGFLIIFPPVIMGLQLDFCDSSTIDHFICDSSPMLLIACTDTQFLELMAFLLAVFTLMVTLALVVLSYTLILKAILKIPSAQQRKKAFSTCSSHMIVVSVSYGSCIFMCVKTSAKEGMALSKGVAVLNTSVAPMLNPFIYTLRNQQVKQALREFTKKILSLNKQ
Summary of the method: as §1

O6C70 L181P = test system: T6, O6C70 L181P
T6 sequence (whole entry): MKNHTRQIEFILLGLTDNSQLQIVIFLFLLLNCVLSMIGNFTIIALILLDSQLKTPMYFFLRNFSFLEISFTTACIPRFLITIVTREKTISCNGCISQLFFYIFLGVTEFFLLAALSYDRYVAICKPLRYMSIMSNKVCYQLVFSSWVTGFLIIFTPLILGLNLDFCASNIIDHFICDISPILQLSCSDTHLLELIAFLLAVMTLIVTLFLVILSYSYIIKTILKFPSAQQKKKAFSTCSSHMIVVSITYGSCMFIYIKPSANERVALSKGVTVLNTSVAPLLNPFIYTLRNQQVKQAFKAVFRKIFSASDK
Summary of the method: as §1

O7E24 S193F P242S = test system: T7, O7E24 S193F P242S
T7 sequence (whole entry): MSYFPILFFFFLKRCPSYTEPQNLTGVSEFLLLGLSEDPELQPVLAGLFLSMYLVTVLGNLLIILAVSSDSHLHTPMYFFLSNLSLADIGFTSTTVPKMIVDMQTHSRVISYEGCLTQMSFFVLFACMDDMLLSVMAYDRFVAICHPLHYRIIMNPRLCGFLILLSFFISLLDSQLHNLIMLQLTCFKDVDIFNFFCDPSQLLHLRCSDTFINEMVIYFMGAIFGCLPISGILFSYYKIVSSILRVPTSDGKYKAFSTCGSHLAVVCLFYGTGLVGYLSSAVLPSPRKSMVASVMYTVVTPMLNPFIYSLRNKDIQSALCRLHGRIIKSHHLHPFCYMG
Summary of the method: as §1

O7E24 = test system: T8, O7E24
T8 sequence (whole entry): T7 sequence (whole entry) with F193S
Summary of the method: as §1

OR10A2 (Homo sapiens) = biological target: T9, OR10A2 (Homo sapiens) (UniProt Q9H208)
T9 sequence (whole entry): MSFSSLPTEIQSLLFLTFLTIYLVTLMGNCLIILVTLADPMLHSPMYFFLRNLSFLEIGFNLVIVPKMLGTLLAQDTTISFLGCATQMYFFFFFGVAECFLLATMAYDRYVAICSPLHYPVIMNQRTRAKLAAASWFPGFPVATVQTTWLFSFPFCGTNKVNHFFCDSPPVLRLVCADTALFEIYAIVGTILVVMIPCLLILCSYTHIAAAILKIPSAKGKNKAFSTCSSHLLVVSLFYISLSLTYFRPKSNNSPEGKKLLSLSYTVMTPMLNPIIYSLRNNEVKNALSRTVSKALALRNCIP
Summary of the method: as §1

OR10A3 (Homo sapiens) = biological target: T10, OR10A3 (Homo sapiens) (UniProt P58181)
T10 sequence (whole entry): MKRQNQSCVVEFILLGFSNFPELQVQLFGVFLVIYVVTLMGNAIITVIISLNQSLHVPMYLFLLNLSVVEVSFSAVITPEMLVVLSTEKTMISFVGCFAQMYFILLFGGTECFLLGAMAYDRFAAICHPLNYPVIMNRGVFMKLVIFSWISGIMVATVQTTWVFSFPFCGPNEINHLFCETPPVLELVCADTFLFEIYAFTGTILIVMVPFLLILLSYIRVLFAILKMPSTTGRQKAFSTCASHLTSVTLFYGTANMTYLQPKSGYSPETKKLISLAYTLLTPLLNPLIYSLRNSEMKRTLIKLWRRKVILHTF
Summary of the method: as §1

OR10A4 (Homo sapiens) = biological target: T11, OR10A4 (Homo sapiens) (UniProt Q9H209)
T11 sequence (whole entry): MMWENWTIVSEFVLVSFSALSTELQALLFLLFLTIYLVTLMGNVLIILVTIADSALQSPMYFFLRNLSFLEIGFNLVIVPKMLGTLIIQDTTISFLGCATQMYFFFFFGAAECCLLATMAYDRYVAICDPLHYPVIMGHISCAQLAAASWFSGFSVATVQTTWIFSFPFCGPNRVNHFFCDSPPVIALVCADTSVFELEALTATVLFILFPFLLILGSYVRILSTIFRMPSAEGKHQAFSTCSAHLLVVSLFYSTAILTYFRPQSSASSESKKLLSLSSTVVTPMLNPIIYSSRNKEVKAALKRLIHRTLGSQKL
Summary of the method: as §1

OR10A5 (Homo sapiens) = biological target: T12, OR10A5 (Homo sapiens) (UniProt Q9H207)
T12 sequence (whole entry): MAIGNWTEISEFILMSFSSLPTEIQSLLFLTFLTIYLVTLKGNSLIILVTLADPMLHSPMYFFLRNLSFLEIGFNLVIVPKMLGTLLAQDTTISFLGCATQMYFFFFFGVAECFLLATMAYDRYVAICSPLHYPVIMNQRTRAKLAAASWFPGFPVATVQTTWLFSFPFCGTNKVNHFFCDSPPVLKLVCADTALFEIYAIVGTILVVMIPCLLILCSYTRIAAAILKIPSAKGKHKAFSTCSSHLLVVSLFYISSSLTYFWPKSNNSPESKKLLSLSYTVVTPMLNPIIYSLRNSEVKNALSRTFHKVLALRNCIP
Summary of the method: as §1

OR10A6 (Homo sapiens) = biological target: T13, OR10A6 (Homo sapiens) (UniProt Q8NH74)
T13 sequence (whole entry): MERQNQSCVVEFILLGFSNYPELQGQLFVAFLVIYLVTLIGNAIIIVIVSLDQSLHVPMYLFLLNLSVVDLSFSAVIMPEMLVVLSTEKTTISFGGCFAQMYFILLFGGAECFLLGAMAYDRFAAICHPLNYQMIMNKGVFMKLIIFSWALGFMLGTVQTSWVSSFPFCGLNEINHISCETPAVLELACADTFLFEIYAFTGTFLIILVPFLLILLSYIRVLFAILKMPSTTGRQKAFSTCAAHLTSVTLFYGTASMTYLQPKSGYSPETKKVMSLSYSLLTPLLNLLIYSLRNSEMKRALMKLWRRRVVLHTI
Summary of the method: as §1

OR10A7 (Homo sapiens) = biological target: T14, OR10A7 (Homo sapiens) (UniProt Q8NGE5)
T14 sequence (whole entry): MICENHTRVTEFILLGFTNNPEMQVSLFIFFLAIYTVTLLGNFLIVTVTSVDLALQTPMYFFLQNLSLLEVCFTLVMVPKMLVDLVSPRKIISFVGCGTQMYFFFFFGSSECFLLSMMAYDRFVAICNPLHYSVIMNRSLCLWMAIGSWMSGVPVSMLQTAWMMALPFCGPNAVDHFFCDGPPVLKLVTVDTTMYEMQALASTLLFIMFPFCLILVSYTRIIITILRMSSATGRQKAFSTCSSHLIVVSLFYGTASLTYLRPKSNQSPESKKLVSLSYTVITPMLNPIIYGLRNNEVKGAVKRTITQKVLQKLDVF
Summary of the method: as §1

OR10AD1 (Homo sapiens) = biological target: T15, OR10AD1 (Homo sapiens) (UniProt Q8NGE0)
T15 sequence (whole entry): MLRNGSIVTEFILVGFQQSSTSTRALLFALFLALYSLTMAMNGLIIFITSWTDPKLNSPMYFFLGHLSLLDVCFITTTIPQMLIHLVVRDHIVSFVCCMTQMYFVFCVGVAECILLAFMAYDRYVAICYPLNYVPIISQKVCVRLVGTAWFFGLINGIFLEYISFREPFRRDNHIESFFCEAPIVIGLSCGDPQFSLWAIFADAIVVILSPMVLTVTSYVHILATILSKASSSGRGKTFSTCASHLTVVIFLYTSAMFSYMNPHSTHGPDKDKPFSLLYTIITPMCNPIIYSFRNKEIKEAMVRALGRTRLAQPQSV
Summary of the method: as §1

OR10AG1 (Homo sapiens) = biological target: T16, OR10AG1 (Homo sapiens) (UniProt Q8NH19)
T16 sequence (whole entry): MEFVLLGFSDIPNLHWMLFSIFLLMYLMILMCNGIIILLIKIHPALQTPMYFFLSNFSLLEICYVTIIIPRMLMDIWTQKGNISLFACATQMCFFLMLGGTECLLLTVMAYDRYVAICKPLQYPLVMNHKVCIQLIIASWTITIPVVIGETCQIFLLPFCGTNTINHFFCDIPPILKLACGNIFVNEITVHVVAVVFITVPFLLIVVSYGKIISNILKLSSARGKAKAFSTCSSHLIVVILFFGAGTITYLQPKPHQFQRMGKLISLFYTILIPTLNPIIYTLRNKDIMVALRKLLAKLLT
Summary of the method: as §1

OR10C1 (Homo sapiens) = biological target: T17, OR10C1 (Homo sapiens) (UniProt Q96KK4)
T17 sequence (whole entry): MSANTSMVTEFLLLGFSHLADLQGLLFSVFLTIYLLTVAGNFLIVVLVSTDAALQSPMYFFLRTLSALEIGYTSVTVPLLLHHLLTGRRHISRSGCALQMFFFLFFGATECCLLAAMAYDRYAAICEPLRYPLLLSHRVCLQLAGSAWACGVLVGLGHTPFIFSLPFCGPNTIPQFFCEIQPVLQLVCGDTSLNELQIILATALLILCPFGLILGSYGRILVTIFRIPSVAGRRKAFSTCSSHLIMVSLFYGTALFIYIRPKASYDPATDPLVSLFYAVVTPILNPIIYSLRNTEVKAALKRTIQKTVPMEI
Summary of the method: as §1

OR10D3 (Homo sapiens) = biological target: T18, OR10D3 (Homo sapiens) (UniProt Q8NH80)
T18 sequence (whole entry): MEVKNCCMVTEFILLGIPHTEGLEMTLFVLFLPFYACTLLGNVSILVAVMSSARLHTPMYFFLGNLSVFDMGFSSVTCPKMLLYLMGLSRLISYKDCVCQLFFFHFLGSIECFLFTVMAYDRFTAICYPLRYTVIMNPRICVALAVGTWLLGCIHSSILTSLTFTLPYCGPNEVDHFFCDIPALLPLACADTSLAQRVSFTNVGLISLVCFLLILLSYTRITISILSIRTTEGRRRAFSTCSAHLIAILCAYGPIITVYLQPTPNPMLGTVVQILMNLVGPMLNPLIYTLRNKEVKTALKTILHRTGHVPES
Summary of the method: as §1

Measured: odorant receptor agonist call

Cc1cnc(C)c(C)n1
inactive: all assays above
